Data set [1] is described as follows: Steroid pharmacokinetics after i.v. or s.c. administration. The data set is classed as in vivo, CD1 mice. The following applies: CD1, mouse, plasma, iv. In outline:
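CD1 mice (n = 4) received steroid i.v. or s.c. intrascapularly. Parent steroid was given in 0.6% ethanol in PBS; ester prodrugs were given within hFGF21 mRNA MC3 LNPs. Serial saphenous blood was drawn, with a terminal sample at 24 h. Parent steroid in plasma was quantified by UPLC–triple quadrupole MS.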

The subject of data set [2] is hFGF21 protein. Type of data set: in vivo. The following applies: prodrug incorporated into the MC3 LNP, s.c., 0.3 mg/kg mRNA, CD1 mice. An outline of the steps: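 CD1 mice (n = 5) under light isoflurane received hFGF21 mRNA in MC3 LNPs (0.3 mg/kg mRNA) s.c. intrascapularly at 5 mL/kg. LNPs were with or without steroid ester prodrug at a prodrug steroid/mRNA weight ratio of 1:1. Saphenous blood was taken at 2, 5, 8 and 24 h. Plasma (3,000 × g, 10 min, 4°C) hFGF21 was measured by multiplex Luminex. AUC2–24 h was reported as a geometric mean.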

As a reminder, the half-life is the time in which the quantity being followed falls by half. Lower therefore signals rapid decline.

SMILES strings stand for the structures.

On to `CCCC1O[C@@H]2C[C@H]3[C@@H]4CCC5=CC(=O)C=C[C@]5(C)[C@H]4[C@@H](O)C[C@]3(C)[C@]2(C(=O)CO)O1` (stereo partly drawn) [Budesonide parent, budesonide], for which the clearance in data set [1] turned out to be 121 mL/min/kg. In addition, in data set [1] (Half-life in plasma, i.v. administration, CD1 mice), the half-life was about 40 min.

For `CCCCCCCCCCCCCC(=O)OCC(=O)[C@@]12O[C@H](CCC)O[C@@H]1C[C@H]1[C@@H]3C[C@H](F)C4=CC(=O)CC[C@]4(C)[C@@]3(F)[C@@H](O)C[C@@]12C` [Rofleponide-C14], the “Fold increase of hFGF21 AUC2–24 h versus MC3 LNP without steroid” value in data set [2] was 3.8 fold.

These data come from paper PMC8039535 (Molecular Therapy. Nucleic Acids, 2021).
